Assay results taken from ChEMBL document CHEMBL1151744, “New analgesics synthetically derived from the paracetamol metabolite N-(4-hydroxyphenyl)-(5Z,8Z,11Z,14Z)-icosatetra-5,8,11,14-enamide” (J Med Chem, 2008).
Active and inactive are the calls of the source. The rule behind the calls is not given here.

Experiments:
[1] = test system: Mus musculus; experiment: Antinociceptive activity against formalin-induced nociceptive behavior in C57BL/6 mouse assessed as mean licking time at 200 mg/kg, ip administered 15 mins prior to formalin challenge measured upto 10 mins relative to control; format: functional; conditions: route intraperitoneal
How it was run: (§1)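 C57BL/6 mice (n = 6-8 per group) were habituated 15-20 min in an observation chamber with mirrors, then given the compound ip at 6 µL/g in PBS/DMSO. Formalin (5%, 20 µL) went into the dorsal left hind paw 15 min later. Licking of the injected paw was summed over 0-10 min (phase 1) and 15-45 min (phase 2) and expressed as % of the vehicle control. Groups were compared by t test.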

[2] = test system: Mus musculus; experiment: Antinociceptive activity against formalin-induced nociceptive behavior in C57BL/6 mouse assessed as mean licking time at 200 mg/kg, ip administered 15 mins prior to formalin challenge measured after 15 to 45 mins relative to control; format: functional; conditions: route intraperitoneal; how it was run: as §1
[3] = target: T1, Fatty-acid amide hydrolase 1 (Rattus norvegicus) (UniProt P97612); experiment: Inhibition of FAAH in rat brain membrane assessed as [14C]anandamide hydrolysis at 50 uM by scintillation counting; format: cell membranes
T1 sequence (whole entry): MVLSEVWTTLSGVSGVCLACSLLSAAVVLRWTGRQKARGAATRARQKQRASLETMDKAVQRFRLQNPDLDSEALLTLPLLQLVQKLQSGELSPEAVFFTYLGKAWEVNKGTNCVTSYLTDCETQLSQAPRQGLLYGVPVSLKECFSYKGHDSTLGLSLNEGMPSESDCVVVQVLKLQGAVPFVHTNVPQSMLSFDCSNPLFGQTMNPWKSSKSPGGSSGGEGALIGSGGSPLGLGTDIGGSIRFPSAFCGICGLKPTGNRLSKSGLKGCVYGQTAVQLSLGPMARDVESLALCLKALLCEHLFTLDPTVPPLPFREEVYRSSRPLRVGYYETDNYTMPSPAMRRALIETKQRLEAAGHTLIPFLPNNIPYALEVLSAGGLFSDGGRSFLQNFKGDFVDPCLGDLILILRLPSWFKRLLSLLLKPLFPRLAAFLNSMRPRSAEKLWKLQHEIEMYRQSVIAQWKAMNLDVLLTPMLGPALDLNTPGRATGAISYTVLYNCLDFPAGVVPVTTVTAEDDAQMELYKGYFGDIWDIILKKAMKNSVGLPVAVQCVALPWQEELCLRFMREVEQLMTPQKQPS
How it was run: (§2)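 Enzyme source was a rat brain membrane pellet resuspended in 50 mM Tris-HCl, pH 9.0, 70 µg protein per assay. It was incubated with compound (10 or 50 µM) and [14C]anandamide (10000 cpm) for 30 min at 37 °C. After CHCl3/MeOH (1:1) extraction, [14C]ethanolamine in the aqueous phase was counted by scintillation. Points were run in duplicate.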

[4] = target: T2, Cannabinoid receptor 1 (Homo sapiens, UniProt P21554); experiment: Displacement of [3H]CP-55940 from human recombinant CB1 receptor expressed in HEK293 cells at 10 uM; format: cell-based
T2 sequence (P21554 whole entry): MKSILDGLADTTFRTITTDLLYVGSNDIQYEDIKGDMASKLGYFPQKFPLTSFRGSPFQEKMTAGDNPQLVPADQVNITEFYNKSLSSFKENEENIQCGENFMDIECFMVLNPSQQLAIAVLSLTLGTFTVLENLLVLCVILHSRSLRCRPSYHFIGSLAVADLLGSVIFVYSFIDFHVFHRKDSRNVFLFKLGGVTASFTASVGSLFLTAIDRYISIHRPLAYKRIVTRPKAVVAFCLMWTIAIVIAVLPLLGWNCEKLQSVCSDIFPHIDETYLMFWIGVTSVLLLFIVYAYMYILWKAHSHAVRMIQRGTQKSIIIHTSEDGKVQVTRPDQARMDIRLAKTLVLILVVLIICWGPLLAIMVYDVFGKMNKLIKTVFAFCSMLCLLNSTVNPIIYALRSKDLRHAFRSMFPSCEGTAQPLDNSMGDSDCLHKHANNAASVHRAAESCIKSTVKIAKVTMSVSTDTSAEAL

[5] = target: T3, Cannabinoid receptor 2 (Homo sapiens, UniProt P34972); experiment: Displacement of [3H]CP-55940 from human recombinant CB2 receptor expressed in HEK293 cells at 10 uM; format: cell-based
T3 sequence (P34972 whole entry): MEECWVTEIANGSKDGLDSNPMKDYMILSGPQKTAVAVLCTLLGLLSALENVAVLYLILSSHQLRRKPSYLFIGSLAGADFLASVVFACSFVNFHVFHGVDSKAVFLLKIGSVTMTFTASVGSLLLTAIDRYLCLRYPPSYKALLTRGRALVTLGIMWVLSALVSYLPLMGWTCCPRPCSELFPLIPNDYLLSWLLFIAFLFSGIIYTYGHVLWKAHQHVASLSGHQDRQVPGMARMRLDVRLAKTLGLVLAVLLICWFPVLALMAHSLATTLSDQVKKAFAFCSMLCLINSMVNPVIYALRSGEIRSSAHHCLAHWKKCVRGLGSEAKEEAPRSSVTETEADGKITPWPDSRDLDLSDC

[6] = target: Prostaglandin G/H synthase 1 (Homo sapiens, UniProt P23219); experiment: Inhibition of cyclooxygenase 1 in human whole blood assessed as thromboxane B2 level; format: tissue-based
Chain of Prostaglandin G/H synthase 1 (P23219 whole entry): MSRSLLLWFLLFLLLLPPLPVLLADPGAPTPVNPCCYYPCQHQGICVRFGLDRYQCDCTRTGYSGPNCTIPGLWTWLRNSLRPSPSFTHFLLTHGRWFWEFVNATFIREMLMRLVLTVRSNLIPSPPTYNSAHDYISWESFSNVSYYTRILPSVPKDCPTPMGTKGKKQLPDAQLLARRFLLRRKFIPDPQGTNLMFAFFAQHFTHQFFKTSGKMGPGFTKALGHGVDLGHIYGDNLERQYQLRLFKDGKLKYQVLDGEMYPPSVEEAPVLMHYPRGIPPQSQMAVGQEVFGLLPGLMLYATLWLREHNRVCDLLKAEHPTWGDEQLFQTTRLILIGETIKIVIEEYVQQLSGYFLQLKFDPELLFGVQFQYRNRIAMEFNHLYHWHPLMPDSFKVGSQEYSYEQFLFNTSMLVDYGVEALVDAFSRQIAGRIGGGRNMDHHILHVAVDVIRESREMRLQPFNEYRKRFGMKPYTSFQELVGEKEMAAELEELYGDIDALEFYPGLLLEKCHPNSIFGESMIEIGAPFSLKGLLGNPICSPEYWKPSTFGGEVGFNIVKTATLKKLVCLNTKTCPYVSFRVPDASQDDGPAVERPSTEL
How it was run: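 Fresh whole blood came from a healthy volunteer free of NSAIDs for 2 weeks. 1 mL aliquots received test agent in DMSO and were left to clot for 1 h at 37 °C. Serum TXB2 was measured by GC-MS/MS, in quadruplicate.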

[7] = test system: Mus musculus; experiment: Toxicity in C57BL/6 mouse assessed as loss of locomotor behavior at 325 mg/kg; format: organism-based; set-up: dose 325 mg/kg; conditions: in vivo
[8] = target: T4, Prostaglandin G/H synthase 2 (Homo sapiens, UniProt P35354); experiment: Inhibition of cyclooxygenase 2 in human whole blood assessed as prostaglandin E2 level
T4 sequence (P35354 whole entry): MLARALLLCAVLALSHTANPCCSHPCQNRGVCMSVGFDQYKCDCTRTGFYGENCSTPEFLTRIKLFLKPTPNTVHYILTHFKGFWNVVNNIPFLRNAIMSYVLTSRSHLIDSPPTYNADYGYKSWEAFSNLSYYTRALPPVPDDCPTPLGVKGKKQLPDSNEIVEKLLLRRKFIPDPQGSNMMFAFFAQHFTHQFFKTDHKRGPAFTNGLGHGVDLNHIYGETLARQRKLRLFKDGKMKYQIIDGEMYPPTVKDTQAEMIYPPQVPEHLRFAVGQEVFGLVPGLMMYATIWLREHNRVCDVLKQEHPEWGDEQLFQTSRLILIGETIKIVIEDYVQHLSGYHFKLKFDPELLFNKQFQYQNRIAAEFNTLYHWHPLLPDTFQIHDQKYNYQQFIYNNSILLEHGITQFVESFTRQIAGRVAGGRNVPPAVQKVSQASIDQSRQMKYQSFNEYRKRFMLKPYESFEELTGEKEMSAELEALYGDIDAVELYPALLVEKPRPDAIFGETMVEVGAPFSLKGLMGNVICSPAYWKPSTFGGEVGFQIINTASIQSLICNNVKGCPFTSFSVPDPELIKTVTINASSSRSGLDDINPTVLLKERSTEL

[9] = target: T2, Cannabinoid receptor 1; experiment: Displacement of [3H]CP-55940 from human recombinant CB1 receptor expressed in HEK293 cells; format: cell-based
How it was run: (§3)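 Membranes were from HEK-293 cells overexpressing human CB1 or CB2, with [3H]CP-55,940 as radioligand (Kd 0.18 nM CB1, 0.31 nM CB2). Test compound (1 nM-10 µM) was incubated 90 min at 30 °C. Displaced radioligand was counted by scintillation. Ki came from IC50 via Cheng-Prusoff, with triplicate points; single-concentration screens were run in duplicate.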

[10] = target: T3, Cannabinoid receptor 2; experiment: Displacement of [3H]CP-55940 from human recombinant CB2 receptor expressed in HEK293 cells; format: cell-based; how it was run: as §3
[11] = target: T1, Fatty-acid amide hydrolase 1 (Rattus norvegicus); experiment: Inhibition of FAAH in rat brain membrane assessed as [14C]anandamide hydrolysis at 10 uM by scintillation counting; format: cell membranes; how it was run: as §2
[12] = test system: Mus musculus; experiment: Antinociceptive activity against formalin-induced nociceptive behavior in C57BL/6 mouse assessed as mean licking time at 27.5 mg/kg, ip administered 15 mins prior to formalin challenge measured after 15 to 45 mins relative to control; format: functional; conditions: route intraperitoneal; how it was run: as §1
[13] = test system: Mus musculus; experiment: Antinociceptive activity against formalin-induced nociceptive behavior in C57BL/6 mouse assessed as mean licking time at 55 mg/kg, ip administered 15 mins prior to formalin challenge measured after 15 to 45 mins relative to control; format: functional; conditions: route intraperitoneal; how it was run: as §1
[14] = test system: Mus musculus; experiment: Antinociceptive activity against formalin-induced nociceptive behavior in C57BL/6 mouse assessed as mean licking time at 275 mg/kg, ip administered 15 mins prior to formalin challenge measured after 15 to 45 mins relative to control; format: functional; conditions: route intraperitoneal; how it was run: as §1
[15] = organism: Mus musculus; experiment: Toxicity in C57BL/6 mouse assessed as loss of locomotor behavior; format: organism-based; conditions: in vivo
[16] = test system: Mus musculus; experiment: Antinociceptive activity against formalin-induced nociceptive behavior in C57BL/6 mouse assessed as mean licking time lat 27.5 mg/kg, ip administered 15 mins prior to formalin challenge measured upto 10 mins relative to control; format: functional; conditions: route intraperitoneal; how it was run: as §1
[17] = test system: Mus musculus; experiment: Antinociceptive activity against formalin-induced nociceptive behavior in C57BL/6 mouse assessed as mean licking time at 55 mg/kg, ip administered 15 mins prior to formalin challenge measured upto 10 mins relative to control; format: functional; conditions: route intraperitoneal; how it was run: as §1
[18] = test system: Mus musculus; experiment: Antinociceptive activity against formalin-induced nociceptive behavior in C57BL/6 mouse assessed as mean licking time at 275 mg/kg, ip administered 15 mins prior to formalin challenge measured upto 10 mins relative to control; format: functional; conditions: route intraperitoneal; how it was run: as §1
[19] = target: T5, Prostaglandin G/H synthase 2 (Homo sapiens) (UniProt P35354); experiment: Inhibition of cyclooxygenase 2 in human whole blood assessed as prostaglandin E2 level
T5 sequence (whole entry): T4 sequence (P35354 whole entry)

Structure (SMILES)	Activity [1] [%]	Activity [2] [%]	inhibition [3] [%]	Activity [4] [%]	Activity [5] [%]	Activity [6]	IC50 [6] [µM]	Activity [7]	IC50 [8] [µM]	Ki [9] [µM]	Ki [10] [µM]	inhibition [11] [%]	Activity [12] [%]	Activity [13] [%]	Activity [14] [%]	Activity [15]	Activity [16] [%]	Activity [17] [%]	Activity [18] [%]	Activity [19]
CC(=O)Nc1ccc(O)cc1 [ACETAMINOPHEN]	100	47	22	13	15	Active														
COc1cc(NC(C)=O)ccc1O			8	16	22		234	Toxic	138											
CCCCC/C=C\C/C=C\C/C=C\C/C=C\CCCC(=O)Nc1ccc(O)cc1			55							1.5	1.3	15								
CC(=O)NCc1ccc(O)cc1			4	5	7	inactive							97	71	37	Non-toxic	227	128	50	inactive
